{"source": "ChEMBL document CHEMBL1122996", "about": "“Interactions of apomorphine with serum and tissue proteins” (J Med Chem, 1985)", "key": {"[1]": {"target": "T1, Albumin (Bos taurus, UniProt P02769)", "T1 sequence (P02769 whole entry)": "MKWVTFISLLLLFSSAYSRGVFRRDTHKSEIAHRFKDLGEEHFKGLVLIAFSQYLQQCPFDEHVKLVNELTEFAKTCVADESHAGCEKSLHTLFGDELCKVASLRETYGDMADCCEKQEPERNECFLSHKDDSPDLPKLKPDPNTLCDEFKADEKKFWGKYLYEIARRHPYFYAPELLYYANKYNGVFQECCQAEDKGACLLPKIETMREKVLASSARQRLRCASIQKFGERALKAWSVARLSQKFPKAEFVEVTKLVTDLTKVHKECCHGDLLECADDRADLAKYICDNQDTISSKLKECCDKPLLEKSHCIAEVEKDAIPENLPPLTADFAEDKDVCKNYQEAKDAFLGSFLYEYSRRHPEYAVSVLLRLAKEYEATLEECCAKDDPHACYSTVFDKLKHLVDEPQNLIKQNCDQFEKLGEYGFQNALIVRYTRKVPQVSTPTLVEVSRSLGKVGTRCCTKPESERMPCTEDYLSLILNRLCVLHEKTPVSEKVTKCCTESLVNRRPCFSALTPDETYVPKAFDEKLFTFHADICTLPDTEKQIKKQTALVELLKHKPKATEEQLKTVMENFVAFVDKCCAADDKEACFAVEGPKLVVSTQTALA", "test": "Covalent binding of compound to serum albumin after 1 hr when the level of [8,9-3H2]-1is 2.6 dpm *10e6 expressed as mol of drug/mol of serum albumin", "details": "cattle", "in_short": "(§1)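 BSA (32 mg) with 2 mg apomorphine HCl hemihydrate plus tritiated [8,9-3H2]apomorphine at the level stated, in pH 7.4 phosphate buffer, 2.1 mL total, incubated 1 h. Incubates were extracted twice with ethyl acetate. Protein-bound radioactivity was measured by LSC after one of three workups: perchloric acid precipitation with repeated trifluoroacetic acid-ethanol washes; Sephadex G-25 gel filtration in 1% sodium lauryl sulfate buffer; or 4-day dialysis.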"}, "[2]": {"organism": "Mus musculus", "test": "Ratio of accumulation of radioactivity from 14 to 1 day in liver", "format": "functional", "in_short": "(§2)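 Male CD-1 mice (~35 g, 10 per group) received 1 at 30 mg/kg ip with [³H]-1 (0.153 mCi/kg), once or daily for 14 days, with free access to food and water. At 24 h after the last dose, plasma (infraorbital sinus), brain regions, kidney, liver and GI tract were taken for radioactivity counting. The accumulation ratio is radioactivity after 14 doses divided by radioactivity after 1 dose.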"}, "[3]": {"organism": "Mus musculus", "test": "Percentage of covalently bound total in striatum of mouse", "format": "functional", "in_short": "(§3)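 Male CD-1 mice (~35 g, n=10) given apomorphine 30 mg/kg with [3H]-apomorphine (0.153 mCi/kg) ip daily for 14 days, killed 24 h after the last dose. Plasma from infraorbital sinus; brain split into striatum, cerebellum, forebrain without striatum. Protein-bound radioactivity expressed as µg/g protein (albumin equivalent; plasma µg/mL) and as % of total tissue radioactivity.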"}, "[4]": {"organism": "Mus musculus", "test": "Radio activity of [3H]-l in mice in GI tract with its contents on 14 days", "format": "functional, Gastrointestinal tract", "in_short": "(§4)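 Male CD-1 mice (~35 g, n=10 per group) received apomorphine 30 mg/kg with [3H]-apomorphine (0.153 mCi/kg) ip, once or daily for 14 days. Killed 24 h after the last dose; GI tract (with contents or washed with distilled water), liver and kidney (rinsed of blood) and skeletal tissue taken. Radioactivity given as % of total dose; skeletal tissue as % dose/g wet weight.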"}, "[5]": {"organism": "Homo sapiens", "test": "Percentage binding to human plasma proteins was determined by measuring HPLC peak at 50.0 micro g/ml concentration in plasma", "format": "cell-free", "in_short": "(§5)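 Fresh plasma from fasted healthy human volunteers was spiked with 1-HCl plus [³H]-1 tracer. It was incubated 10 min at 37 °C and ultrafiltered through YMT membranes (1000g, 5 min, 37 °C). Ultrafiltrate was acidified with pH 3.0 acetate buffer containing carrier 1-HCl, argon-flushed and frozen at -15 °C. Phenyl-column HPLC was read by peak-eluate collection LSC, UV peak area, or radiochemical detection. % bound was calculated from total vs ultrafiltrate using a plasma water fraction of 0.93.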"}, "[6]": {"organism": "Homo sapiens", "test": "Percentage binding to human plasma proteins was determined by measuring HPLC peak at 1.00 micro g/ml concentration in plasma", "format": "cell-free", "in_short": "as §5"}, "[7]": {"organism": "Mus musculus", "test": "Radio activity of [3H]-l in mice liver on day 1", "format": "functional", "in_short": "as §4"}, "[8]": {"organism": "Mus musculus", "test": "Radio activity in skeletal tissue (% dose/g of wet wt) on 14 days", "format": "functional", "in_short": "as §4"}, "[9]": {"organism": "Mus musculus", "test": "Ratio of accumulation of radioactivity from 14 to 1 day in cerebellum", "format": "functional", "in_short": "as §2"}, "[10]": {"target": "T1, Albumin", "test": "Covalent binding of compound to serum albumin after 1 hr when the level of [8,9-3H2]-1is 2.7 dpm *10e6", "details": "cattle", "in_short": "as §1"}, "[11]": {"organism": "Mus musculus", "test": "Radio activity of [3H]-l in mice kidney on 14 days", "format": "functional", "in_short": "as §4"}, "[12]": {"target": "T1, Albumin", "test": "Covalent binding of compound to serum albumin after 1 hr when the level of [8,9-3H2]-1is 2.2 dpm *10e6 expressed as mol of drug/mol of serum albumin", "details": "cattle", "in_short": "as §1"}, "[13]": {"organism": "Sus scrofa", "test": "Percentage binding to swine plasma proteins at 0.10 ug/mL concentration of the compound", "format": "cell-free", "in_short": "(§6)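 Plasma came from male Sprague-Dawley rats (~450 g, ether, vena cava blood, lithium heparin) or from six mature female swine (jugular catheter, heparinized). It was spiked with 1-HCl (10 ng–50 µg/mL) containing 0.5 mCi/mL [³H]-1. Samples were ultrafiltered as for human plasma, and the ultrafiltrate was analysed by HPLC peak-collection LSC. N = 4.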"}, "[14]": {"organism": "Rattus norvegicus", "test": "Percentage binding to rat plasma proteins at 1 ug/mL concentration of the compound", "format": "cell-free", "in_short": "as §6"}, "[15]": {"organism": "Mus musculus", "test": "Percentage of covalently bound total in plasma of mouse", "format": "functional", "in_short": "as §3"}, "[16]": {"organism": "Mus musculus", "test": "Radio activity covalently bound to cerebellum of mouse brain", "format": "functional", "in_short": "as §3"}, "[17]": {"target": "T1, Albumin", "test": "Covalent binding of compound to serum albumin after 1 hr when the level of [8,9-3H2]-1is 2.0 dpm *10e6 expressed as mol of drug/mol of serum albumin", "details": "cattle", "in_short": "as §1"}, "[18]": {"organism": "Mus musculus", "test": "Radio activity covalently bound to striatum of mouse brain", "format": "functional", "in_short": "as §3"}, "[19]": {"organism": "Mus musculus", "test": "Percentage of covalently bound total in forebrain without striatum of mouse", "format": "functional", "in_short": "as §3"}, "[20]": {"organism": "Mus musculus", "test": "Radio of accumulation of radioactivity from 14 to 1 day in nonextractable radioactivity in plasma brain", "format": "functional", "in_short": "as §2"}, "[21]": {"organism": "Mus musculus", "test": "Ratio of accumulation of radioactivity from 14 to 1 day in skeletal tissue (%dose/g of wet wt)", "format": "functional", "in_short": "as §2"}, "[22]": {"organism": "Mus musculus", "test": "Ratio of accumulation of radioactivity from 14 to 1 day in kidney", "format": "functional", "in_short": "as §2"}, "[23]": {"organism": "Homo sapiens", "test": "Percentage binding to human plasma proteins was determined by collecting HPLC eluate at 0.10 micro g/ml concentration of compound 1 in plasma", "format": "cell-free", "in_short": "as §5"}, "[24]": {"organism": "Mus musculus", "test": "Ratio of accumulation of radioactivity from 14 to 1 day in plasma contents", "format": "functional", "in_short": "as §2"}, "[25]": {"organism": "Sus scrofa", "test": "Percentage binding to swine plasma proteins at 5.0 ug/mL concentration of the compound", "format": "cell-free", "in_short": "as §6"}, "[26]": {"organism": "Mus musculus", "test": "Percentage of covalently bound total in cerebellum of mouse", "format": "functional", "in_short": "as §3"}, "[27]": {"target": "T1, Albumin", "test": "Covalent binding of compound to serum albumin after 1 hr when the level of [8,9-3H2]-1is 2.3 dpm *10e6", "details": "cattle", "in_short": "as §1"}, "[28]": {"organism": "Mus musculus", "test": "Radio activity accumulation in extractable reactivity in plasma brain (Excreatable reactivity) on 14 days", "format": "functional", "in_short": "(§7)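 Male CD-1 mice (~35 g, n=10 per group) given apomorphine 30 mg/kg fortified with [3H]-apomorphine (0.153 mCi/kg) ip, either once or daily for 14 days. Sampled 24 h after the last dose: plasma from infraorbital sinus (extractable and nonextractable radioactivity) and brain regions (striatum, cerebellum, forebrain without striatum). Radioactivity expressed as µg apomorphine equivalent per mL or per g […].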"}, "[29]": {"organism": "Homo sapiens", "test": "Percentage binding to human plasma proteins was determined by measuring HPLC peak at 0.10 micro g/ml concentration of compound 1 in plasma", "format": "cell-free", "in_short": "as §5"}, "[30]": {"organism": "Mus musculus", "test": "Radio activity of [3H]-l in mice liver on 14 days", "format": "functional", "in_short": "as §4"}, "[31]": {"organism": "Sus scrofa", "test": "Percentage binding to swine plasma proteins at 10.0 ug/mL concentration of the compound", "format": "cell-free", "in_short": "as §6"}, "[32]": {"organism": "Mus musculus", "test": "Radio activity accumulation in forebrain without striatum (Excreatable reactivity) on 14 days", "format": "functional", "in_short": "as §7"}, "[33]": {"organism": "Homo sapiens", "test": "Percentage binding to human plasma proteins was determined by collecting HPLC eluate at 0.01 micro g/ml concentration of compound 1 in plasma", "format": "cell-free", "in_short": "as §5"}, "[34]": {"target": "T1, Albumin", "test": "Covalent binding of compound to serum albumin after 1 hr when the level of [8,9-3H2]-1is 2.7 dpm *10e6 expressed as mol of drug/mol of serum albumin", "details": "cattle", "in_short": "as §1"}}, "note": "Values joined by “and” are separate entries in the source; they are usually repeats but may differ in a detail not shown here. Equal values may be shown once.", "data": [{"smiles": "CN1CCc2cccc3c2[C@H]1Cc1ccc(O)c(O)c1-3", "note": "[APOMORPHINE]", "values": [{"measurement": "Binding", "setting": "[1]", "value": "4 M of drug (M of BSA)-1 and 4.8 M of drug (M of BSA)-1 and 4.4 M of drug (M of BSA)-1"}, {"measurement": "Ratio", "setting": "[2]", "value": 2.6}, {"measurement": "Binding", "setting": "[3]", "value": 1.65, "unit": "%"}, {"measurement": "Amount", "setting": "[4]", "value": 4.01, "unit": "%"}, {"measurement": "Binding", "setting": "[5]", "value": 94.9, "unit": "%"}, {"measurement": "Binding", "setting": "[6]", "value": 96.6, "unit": "%"}, {"measurement": "Amount", "setting": "[7]", "value": 0.38, "unit": "%"}, {"measurement": "Amount", "setting": "[8]", "value": 0.394, "unit": "%"}, {"measurement": "Ratio", "setting": "[9]", "value": 2.9}, {"measurement": "Binding", "setting": "[10]", "value": "8465 dpm mg-1 and 12693 dpm mg-1"}, {"measurement": "Amount", "setting": "[11]", "value": 0.331, "unit": "%"}, {"measurement": "Binding", "setting": "[12]", "value": "2.1 M of drug (M of BSA)-1"}, {"measurement": "Binding", "setting": "[13]", "value": 93, "unit": "%"}, {"measurement": "Binding", "setting": "[14]", "value": 90.4, "unit": "%"}, {"measurement": "Binding", "setting": "[15]", "value": 2.88, "unit": "%"}, {"measurement": "Binding", "setting": "[16]", "value": 0.98, "unit": "µg/g"}, {"measurement": "Binding", "setting": "[17]", "value": "3 M of drug (M of BSA)-1"}, {"measurement": "Binding", "setting": "[18]", "value": 0.94, "unit": "µg/g"}, {"measurement": "Binding", "setting": "[19]", "value": 1.62, "unit": "%"}, {"measurement": "Ratio", "setting": "[20]", "value": 2.6}, {"measurement": "Ratio", "setting": "[21]", "value": 1.6}, {"measurement": "Ratio", "setting": "[22]", "value": 3.1}, {"measurement": "Binding", "setting": "[23]", "value": 97.8, "unit": "%"}, {"measurement": "Ratio", "setting": "[24]", "value": 2.6}, {"measurement": "Binding", "setting": "[25]", "value": 90.4, "unit": "%"}, {"measurement": "Binding", "setting": "[26]", "value": 1.71, "unit": "%"}, {"measurement": "Binding", "setting": "[27]", "value": 6215, "unit": "dpm mg-1"}, {"measurement": "Accumulation", "setting": "[28]", "value": 1.42, "unit": "µg/mL"}, {"measurement": "Binding", "setting": "[29]", "value": 96.6, "unit": "%"}, {"measurement": "Amount", "setting": "[30]", "value": 0.99, "unit": "%"}, {"measurement": "Binding", "setting": "[31]", "value": 86.8, "unit": "%"}, {"measurement": "Accumulation", "setting": "[32]", "value": 69.6, "unit": "µg/g"}, {"measurement": "Binding", "setting": "[33]", "value": 96.8, "unit": "%"}, {"measurement": "Binding", "setting": "[34]", "value": "4 M of drug (M of BSA)-1 and 5.9 M of drug (M of BSA)-1"}]}]}
